b-catenin transl: beta-catenin nuclear translocation modulation. HeLa beta-catenin nuclear translocation, immunofluorescence imaging. nuclear translocation activity, % at 5 µM. AID 1665. actives 0.3% (n = 190,000);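 active = nuclear translocation activity above 50% at 5 µM, with a well cell count of 50 or more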;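 note: per-cell ratio of nuclear to cytoplasmic median beta-catenin stain intensity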
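Test system: human HeLa cell line; Doses: 5 µM primary, 0.02–20 µM confirmation; Incubation: 24 h compound exposure, 37°C; Detection: beta-catenin immunofluorescence imaging with DAPI; Read-out: beta-catenin nuclear/cytoplasmic ratio, % activation.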
Autophagy mod: modulators of autophagy; MEF GFP-LC3 puncta imaging; test concentration mostly 10 µM; calls only at 10 µM (by protocol); actives 0.98% (n = 190,000); AID 463193;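 active = percentage of spot-positive cells more than 3 SD above its plate mean, without a fluorescence outlier flag or 80% toxicity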
Dynein cargo inh: dynein cargo transport inhibition; 3617.4 mouse cells, GR-EGFP nuclear translocation imaging; test concentration mostly 20 µM; stimulated with dexamethasone, 1 µM; active compounds read low; z-score, hits read low; actives 0.47% (n = 220,000);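 active = plate z-score of nuclear minus cytoplasmic receptor signal below a set negative limit, without overly bright fluorescence or cell loss, cut at about -3.5 in these data, passing the limit was not always enough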;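 note: z-score of nuclear minus cytoplasmic ring GR-EGFP intensity difference per well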
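Buffer or medium: tet-free, stripped-serum medium; reagent: dexamethasone at 1.0 µM final, 30 min; incubation: 48 h induction, 1 h compound, 30 min dex at 37 °C; measured by: formaldehyde fixation, Hoechst nuclear stain, 10x automated fluorescence imaging; read-out: nuclear-to-cytoplasmic GR-EGFP distribution per well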
CHOP inhibitor: CHOP inhibition in unfolded protein response; CHO-K1 CHOP-promoter luciferase, tunicamycin-induced, 15-18 h; inhibition, % at 10 µM; actives 3.8% (n = 220,000);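 active = compounds that reduced the stress-induced luciferase reporter signal by more than about 70% of percent inhibition, limit read from the data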
MT stabilize HCS: microtubule stabilizers in HeLa cells | HeLa tubulin immunostaining HCS, 24 h; share of cells brighter than vehicle mean+2SD | % tubulin-high responders, % at 10 µM | actives 0.83% (n = 200,000) | AID 2205;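 active = plate Z-score above 3 for both tubulin-high and condensed-nucleus cell shares, with cell loss under 80%, at 10 µM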;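 note: anti alpha tubulin signal scored within the nucleus-defined area of each cell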
L major viab: Leishmania major promastigote growth inhibition; Leishmania major promastigotes, resazurin fluorescence viability; inhibition, % at 10 µM; actives 9% (n = 200,000); in the data active = inhibition above about 50%;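 note: promastigotes grown with compound for 44 hours at 28 °C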
Numbers stand for hits; - = inactive; . = no result shown; + = active, no number. Compounds with a hit are over-represented: about 12% of the library has one in this group of screens.

SMILES	b-catenin transl	Autophagy mod	Dynein cargo inh	CHOP inhibitor	MT stabilize HCS	L major viab
CN1CCC2(CC1)N=C(c1ccc(F)cc1)C(=S)N2C(=O)c1ccccc1	-	-	-	-	-	-
O=C(CCCCCn1c(=S)[nH]c2cc3c(cc2c1=O)OCO3)N1CCN(C2CCCCC2)CC1	-	-	-	83	-	-
O=c1c2ccc([N+](=O)[O-])cc2ncn1CCOc1ccc(Cl)cc1	-	-	-	-	-	-
COCCn1c(C(=O)N2CCCC2)cc2c1C[C@H]1CN(C(=O)c3ccccc3)[C@@](Cc3ccc(F)cc3)(C(=O)OC)[C@@H]21	.	-	-	-	-	-
CCOC(=O)c1oc2ccc(S(=O)(=O)n3nc(-c4ccccc4)cc3N)cc2c1C	-	-	-	85.2	-	97.1
CN(C)CCN(Cc1cc2cc3c(cc2[nH]c1=O)OCO3)C(=S)NCC1CCCO1 (stereo unspecified)	-	-	-	-	-	-
CCn1c(C(=O)N2CCCC(C(=O)NCCc3ccc(C)cc3)C2)cc2sccc21 (stereo unspecified)	-	-	-	-	-	-
CCCc1cc(=O)[nH]c(-n2[nH]c3c(c2=O)CCCC3)n1	.	-	-	-	-	94
CC(=O)c1cccc(NC(=S)NC(=O)c2ccc(C)cc2)c1	-	-	-	-	-	-
CC1(C)OC(c2ccccc2)=C/C(=C/C=N/NC(=O)c2ccncc2)O1	-	-	-	-	-	-
FCCCOc1ccc(CN2CCN(c3ccccc3F)CC2)cc1	-	-	-	-	-	-
O=C(O)CSc1nc2sc3c(c2c(=O)n1-c1ccccc1)CCC3	-	.	-	-	.	.
CCOC(=O)c1[nH]c(C)c(C(=O)Nc2cc(OC)ccc2OC)c1C	56	-	-	.	27	-
CC(=O)c1cccc(NC(=O)Nc2c(C)nn(C)c2C)c1	.	+	-	-	-	-
COc1cccc(NC(=O)CC2COc3ccccc3O2)c1 (stereo unspecified)	-	-	-	-	-	57
COc1ccc(NC(=O)CN2CCC(NC(=O)C3CCCCC3)CC2)cc1	-	-	-	-	-	70
CCOC(=O)c1cnc2c(C)c(Cl)ccc2c1Nc1ccc(S(=O)(=O)Nc2ncccn2)cc1	-	-	-	-	-	-
COc1cc(CC(=O)OCC(=O)c2ccc3c(c2)OCCO3)cc(OC)c1OC	158	+	-	-	17	-
CNC(=O)c1[nH]cnc1C(=O)Nc1ccccn1	-	-	-	-	-	-
CC(NC(=O)c1cc(=O)[nH]c2ccccc12)c1ccccc1 (stereo unspecified)	-	-	-	-	-	-
CC1CC(C)CN(Cc2nc(N)nc(Nc3ccc4ccccc4c3)n2)C1 (stereo unspecified)	-	-	-	-	46.1	94.8
CCOC(=O)CSC1=C(C#N)C(c2ccccc2OC)CC(=O)N1 (stereo unspecified)	-	-	-	-	21	-
NC(=O)CC(NC(=O)c1ccccc1)c1ccc(NCCc2ccc(F)cc2)c([N+](=O)[O-])c1 (stereo unspecified)	-	.	-	92	.	.
CN(C)c1ccc(NC(=O)C(=O)NCCOc2ccccc2)cc1	-	-	-	70.2	-	-
CCOC(=O)c1ccc(NC(=O)Nc2ncc(Cl)cc2Cl)cc1	-	.	-	-	.	.
SMILES	b-catenin transl	Autophagy mod	Dynein cargo inh	CHOP inhibitor	MT stabilize HCS	L major viab
Cc1ccc(NC(=O)/C(C#N)=C(\N)C(Cl)(Cl)Cl)nc1	-	+	-	101	-	100
N#Cc1c(NC(=O)CSc2nc(N)cc(=O)[nH]2)sc2c1CCCCCC2	-	-	-	.	-	-
O=C(NCc1ccc2c(c1)OCO2)c1ccc(CN2CCc3ccccc3C2)cc1	-	-	-	-	-	-
CC1CC(NC(=O)C2(C)CC2(Cl)Cl)CC(C)(C)C1 (stereo unspecified)	.	-	-	-	-	55
CC(=O)Nc1ccc(Oc2ccc([N+](=O)[O-])cc2Cl)cc1	-	-	-	-	-	-
COc1cccc(NC(=O)Nc2ccc(C(C)(C)C)cc2)c1	-	-	-	93	-	-
